# An excerpt weighted towards active compounds, which were near 2.2% of everything screened.
# PPC-1+TRAIL kill = compounds killing PPC-1 cancer cells with TRAIL present (potentiator screen, no TRAIL-free arm) | PPC-1 cells + TRAIL, ATPLite viability luminescence | cell killing (% activity), % at 4 µM or 5 µM | actives 0.41% (n = 220,000) | AID 1443;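 active means cell killing above 50% in the first pass at 4 µM, then a duplicate retest at 5 µM averaging 50% or more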;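 further: plate controls were cells with TRAIL plus DMSO for no effect and medium-only wells lacking cells for full effect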
# C8 TRAIL sens = sensitizes caspase-8 expressing cells to TRAIL; NB7+C8 cells + TRAIL, ATPlite viability luminescence; inhibition (viability loss, TRAIL sensitization), % at 10 µM; actives 1% (n = 360,000); AID 624354;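 active means compounds causing at least 50% loss of cell viability in the single-dose screen, relative to plate controls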
# APP 5'UTR act = activates APP 5'UTR luciferase reporter | SH-SY5Y APP 5'UTR luciferase reporter, luminescence; zero percent = DMSO vehicle wells | activation, % at 2 µM | actives 1% (n = 190,000);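 active means activation above a set limit, based on mean plus 3 SD of controls, cut at about 140% in these data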
# NF-kB expr up = raises NF-kB expression in human neuronal cells; fold change at 12.5 µM; NF-kB reporter expression; hits give high values; actives 1.6% (n = 190,000); in the data active means fold change above about 3.3
# FLuc inh counter = counter-screen for luciferase assay inhibitors: firefly luciferase inhibition; P08659; ATPLite firefly luciferase biochemical luminescence, 10 min; inhibition, % at 10 µM; actives 1.5% (n = 200,000); AID 1006;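 active means inhibition above about 50% when tested at 10 µM, limit read from the data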
# Target sequence (P08659 whole entry, looked up): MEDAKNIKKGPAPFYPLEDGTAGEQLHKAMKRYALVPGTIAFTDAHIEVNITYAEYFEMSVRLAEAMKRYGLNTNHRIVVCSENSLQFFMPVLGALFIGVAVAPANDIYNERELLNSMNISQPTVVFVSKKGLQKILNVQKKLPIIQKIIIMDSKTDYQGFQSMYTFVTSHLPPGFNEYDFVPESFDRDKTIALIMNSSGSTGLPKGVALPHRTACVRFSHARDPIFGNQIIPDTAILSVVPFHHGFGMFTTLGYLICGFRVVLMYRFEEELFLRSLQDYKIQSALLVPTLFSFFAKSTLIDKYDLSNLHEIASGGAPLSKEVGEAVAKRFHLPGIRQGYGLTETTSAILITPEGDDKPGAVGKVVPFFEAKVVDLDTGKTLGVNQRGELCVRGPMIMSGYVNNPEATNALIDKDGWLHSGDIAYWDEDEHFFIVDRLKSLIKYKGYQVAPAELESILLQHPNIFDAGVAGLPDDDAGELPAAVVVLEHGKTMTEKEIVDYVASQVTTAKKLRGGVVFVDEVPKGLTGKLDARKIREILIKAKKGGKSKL
# FLuc act counter = affects firefly luciferase, flagging false hits in luciferase stimulation screens; P08659; ATPlite luciferase biochemical, luminescence, 10 min; 0 = ATP-free wells, 1 = DMSO control; activation factor at 10 µM; 200,000 tested, under 10 active; AID 1027;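 active means luciferase activation factor, scaled between plate controls, of at least 2 with compound at 10 µM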
#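 Material: Luciferase/luciferin reagent mix | Doses: Test compounds dosed from 2 mM stocks in 100% DMSO | Timing: 10 min incubation after luciferase reagent addition, room temperature | Measured by: Luminescence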
# * marks the source's active call; other numbers are inactive results; . = no result shown.
SMILES,PPC-1+TRAIL kill,C8 TRAIL sens,APP 5'UTR act,NF-kB expr up,FLuc inh counter,FLuc act counter
CC1=NN(c2ccccc2)C(=O)C1=Cc1ccccc1,.,0,.,.,.,.
Cc1cccc(NC(=S)NNC(=O)c2csc(C(C)C)c2)c1,23,20,131,2.4,54*,0.5
O=C(Nc1ccc(N2CCN(C(=O)c3ccccc3)CC2)cc1)c1cc2ccccc2o1,-2,52*,-20,0.74,-8,1.1
Cc1ccc(-n2ncc3c(NCc4ccco4)ncnc32)cc1C,9,1,129,4.7*,10,0.9
O=c1c(=NNc2ccccc2Cl)c(=O)c2ccccc12,17,77*,154*,0.93,80*,0.2
Cc1oc2c(c1C(=O)N1CCC(C)CC1)C(=O)c1ccccc1C2=O,13,.,-33,0.35,-9,1.1
COC(=O)C1=C(C)N(Cc2ccccc2)C(=NCCc2c[nH]c3ccccc23)N[C@H]1c1cccc(C(F)(F)F)c1,.,52*,.,.,.,.
O=C(N/N=C1\CCc2ccccc21)c1ccc(O)cc1,33,33,138*,3.3,66*,0.3
CC1=CC2C(C(O)CC3(C)C2CC(C)C32OCOC23COCO3)C2(C)C/C(=C\O)C(=O)C=C12 (stereo unspecified),.,94*,.,.,.,.
COc1cc(OC)cc(-c2c(-c3cccs3)c3cc(-c4ccn[nH]4)ccc3n2C)c1,.,11,.,.,.,.
Cc1ccc(/C=N/n2c(-c3cccs3)n[nH]c2=S)cc1,16,9,5,4.1*,-5,1.1
COc1ccc(Cn2c(C3CC3)nc3ccc(NC(=O)C4CC4)cc3c2=O)cc1,9,26,173*,8.4*,6,0.9
CC(=O)N1CCN(C(=O)COC(=O)COc2ccc(C#N)cc2)CC1,.,-2,.,.,.,.
Cc1ccc2c(Cl)c(C(=O)NCC3CCCO3)sc2c1 (stereo unspecified),2,8,122,3.9*,33,0.7
COC(=O)Cc1ccc(OC2(C)CCN(Cc3ccc(-c4ccccn4)cc3)C2)cc1 (stereo unspecified),.,1,.,.,.,.
COCCn1c(C)cc(C(=O)COC(=O)c2ccc(Cl)c(S(N)(=O)=O)c2)c1C,.,62*,.,.,.,.
O=C1/C(=C\c2ccc3ccccc3c2)CCCc2ccccc21,20,19,41,4.8*,52*,0.5
CN(NC(=O)c1ccc(Cl)cc1)c1nc(-c2ccccc2)nnc1C(F)(F)F,-17,49*,3,1.2,-5,1
CCOc1ccc(NC(=O)c2ccco2)cc1,48,55*,120,3.9*,76*,0.2
O=C1c2ccccc2C(Nc2ccc3c(c2)OCO3)N1Cc1ccc2c(c1)OCO2 (stereo unspecified),0,-5,5,1.6,-2,1
Cc1cc(C)c(C)c(OCC(=O)O/N=C(\N)c2ccccn2)c1,30,2,.,1.4,-2,1
CCN(/C=N/c1sc2c(c1C#N)CCCCC2)CC,2,9,117,4.2*,15,0.9
CC1(c2ccc3ccccc3c2)NC(=O)N(CC(=O)N2CCN(Cc3ccc(C#N)cc3)CC2)C1=O (stereo unspecified),.,22,.,.,.,.
CCCCCCNC(=O)c1c(O)c2cccc3c2n(c1=O)CCC3,26,-9,2,1.1,-8,1.1
CCN1/C(=C/C=C/C=C/c2sc3ccccc3[n+]2CC)Sc2ccccc21,10,.,-82,0.35,33,0.7
SMILES,PPC-1+TRAIL kill,C8 TRAIL sens,APP 5'UTR act,NF-kB expr up,FLuc inh counter,FLuc act counter
CC(C)C(=O)Nc1ccc(-c2nc3ccccc3c(=O)o2)cc1,31,48,6,0.77,90*,0.1
Cc1cc(N)n2nc(-c3ccccc3)cc2n1,68*,77*,118,5.4*,91*,0.1
CC(C)c1onc(C(=O)N2CCN(c3ccccc3)CC2)c1[N+](=O)[O-],12,10,.,.,.,.
Cc1ccc(N=Cc2sc(O)c3ccccc23)cc1,30,-6,193*,13*,-3,1
CS(=O)(=O)c1ccccc1-c1nc(-c2ccc([N+](=O)[O-])cc2)no1,6,2,0,1.3,5,0.9
Cc1cc(C(=O)N/N=C2\CC(=O)CC(C)(C)C2)c(C)n1-c1ccccc1,12,0,1,0.68,-1,1
Fc1ccccc1N1CCN(c2cnc3ccccc3n2)CC1,1,20,.,6.3*,25,0.7
Cc1ccc2nc(NC(=O)c3ccccc3F)sc2c1,.,58*,.,.,.,.
Cc1ccnc(NC(=O)c2ccccc2[N+](=O)[O-])c1,7,-1,5,1.4,17,0.8
Cc1ccc(C)c(N(C)S(=O)(=O)c2ccc3c(c2)oc(=O)n3C)c1,.,11,.,.,.,.
